From ChEMBL document CHEMBL1926568, “Synthesis, biological evaluation and mechanistic studies of totarol amino alcohol derivatives as potential antimalarial agents” (Bioorg Med Chem, 2012) come the findings set out here.

The source made the active and inactive calls. No cut-off for these calls is given here.

Series [1] relates to Plasmodium falciparum. The experiment in a line: Antiplasmodial activity against chloroquine-sensitive Plasmodium falciparum D10 after 48 hrs by lactate dehydrogenase assay. In kind it is functional, organism-based. As to conditions: D10, 48 h. A digest of the protocol: (§1)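 P. falciparum D10 (CQ-sensitive) and K1 (CQ-resistant) kept in continuous in vitro culture, synchronized with 5% D-sorbitol at ring stage when needed; growth read by parasite lactate dehydrogenase assay; each compound run in duplicate on two separate occasions.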

Series [2] concerns Plasmodium falciparum. The series can be described thus: Antiplasmodial activity against chloroquine-resistant Plasmodium falciparum K1 after 48 hrs by lactate dehydrogenase assay. In kind it is functional, organism-based. As to conditions: K1, 48 h. A digest of the protocol: as §1
The subject of series [3] is Plasmodium falciparum. The experiment in a line: Resistance index, ratio of IC50 for chloroquine-resistant Plasmodium falciparum K1 to IC50 for chloroquine-sensitive Plasmodium falciparum D10. In kind it is functional. A digest of the protocol:
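Resistance index computed as IC50 (K1)/IC50 (D10), both from the pLDH assay, each run in duplicate on two separate occasions.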

Series [4] concerns CHO. The series can be described thus: Cytotoxicity against CHO cells after 48 hrs by MTT assay. The settings on record: Cricetulus griseus. In kind it is cell-based. The procedure, abridged:
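CHO cells in DMEM:Ham's (1:1) with 10% heat-inactivated FCS and gentamicin, 37 °C, 5% CO2; 1×10^4 cells/well seeded 24 h, then serial dilutions from DMSO stocks (100–0.01 µg/ml) for 48 h, with medium and DMSO controls.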

A short description of series [5]: Selectivity index, ratio of IC50 for CHO cells to IC50 for chloroquine-sensitive Plasmodium falciparum D10. In kind it is toxicity, cell-based. As to conditions: hamster, CHO cells (cytotoxicity) versus Plasmodium falciparum D10; read-out: Ratio IC50.
The nature of series [6]: Selectivity index, ratio of IC50 for CHO cells to IC50 for chloroquine-resistant Plasmodium falciparum K1. As to conditions: hamster, CHO cells (cytotoxicity) versus Plasmodium falciparum K1; read-out: Ratio IC50. In kind it is toxicity, cell-based.
Series [7] is described as follows: Cytotoxicity in un-parasitized erythrocytes assessed as morphological changes at 6.25 ug/ml after 48 hrs by phase contrast microscopy. The settings on record: erythrocyte. In kind it is cell-based. The procedure, abridged: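 Unparasitized erythrocytes (hematocrit 2%) held 48 h with 6.25 µg/ml compound (diluted from 100 µg/ml stocks), then fixed with 1% glutaraldehyde in paraformaldehyde; cell shape of 20 µl samples examined by phase-contrast light microscopy at ×1000.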

The subject of series [8] is Plasmodium falciparum. The experiment in a line: Antiplasmodial activity against Plasmodium falciparum schizonts assessed as parasitemia at IC50 concentration treated until all schizonts had burst and invasion was assumed to have occurred by Giemsa staining-based microscopy (reference value: 8.83%). In kind it is functional.
Series [9] deals with Plasmodium falciparum. The series can be described thus: Antiplasmodial activity against Plasmodium falciparum schizonts assessed as change in parasitemia at IC50 concentration treated until all schizonts had burst and invasion was assumed to have occurred by Giemsa staining-based microscopy relative to control. In kind it is functional.
Series [10] deals with Erythrocyte. The series can be described thus: Induction of [3H]-chloroquine accumulation in erythrocytes infected with chloroquine-resistant Plasmodium falciparum K1 trophozoites at 5 uM pre-incubated for 15 mins before exposure to [3H]-chloroquine measured after 1 hr by liquid scintillation counting relative to control. In kind it is functional. A digest of the protocol:
(§2)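 Synchronized K1-infected erythrocytes at trophozoite stage (1% hematocrit, 5% parasitemia) preincubated with test compound 15 min at 37 °C, then 4 nM 3H-CQ for 1 h at 37 °C; cells spun through dibutylphthalate, pellet digested and counted by liquid scintillation; accumulation expressed relative to untreated control; verapamil 5 µM positive control.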

The subject of series [11] is Erythrocyte. The experiment in a line: Induction of [3H]-chloroquine accumulation in erythrocytes infected with chloroquine-resistant Plasmodium falciparum K1 trophozoites at 1 ug/ml pre-incubated for 15 mins before exposure to [3H]-chloroquine measured after 1 hr by liquid scintillation counting relative to control. In kind it is functional, cell-based. The procedure, abridged: as §2

For the molecule `Oc1ccccc1` [PHENOL], in [1], the IC50 is > 100 µM.
For `c1ccc(OCC2CO2)cc1` (stereo unspecified), the IC50 in [1] stood at 77 µM.
In series [1], `Oc1cccc2ccccc12` [1-NAPHTHOL] showed an IC50 of 56.5 µM.
Regarding `Oc1ccc2ccccc2c1` [BETANAPHTHOL], the IC50 in series [1] is > 100 µM.
Turning to `CC(C)c1c(OCC(O)CN2CCN(c3ccccc3Cl)CC2)ccc2c1CC[C@H]1C(C)(C)CCC[C@]21C` (single isomer, unassigned), the IC50 turned out to be 3.25 µM in [1], 940 nM in [2] and 186 µM in series [4]. Further, the “Ratio IC50” value in series [3] was found to be 0.23. In addition, the selectivity ratio in series [5] came out at 57.3; in [6] it was 207.
As for `CN1CCN(CC(O)COc2ccc3ccccc3c2)CC1` (racemic), the concentration for half-maximal inhibition (IC50) in series [1] stood at 42.9 µM; in series [2], 8210 nM; in series [4], 149 µM. Besides, the “Ratio IC50” value in series [3] came out at 0.19. In addition, the selectivity ratio in [5] worked out at 3.5; in series [6], 18.1.
With `CN1CCN(CC(O)COc2cccc3ccccc23)CC1` (racemic), the IC50 in series [1] was 41.8 µM; in [2], 7230 nM; in series [4], 261 µM. Besides, the “Ratio IC50” value in series [3] is reported as 0.17. In addition, the values for the selectivity ratio in [5] and in series [6] were 6.2 and 36.1, respectively.
In the case of `CC(C)c1c(OCC2CO2)ccc2c1CC[C@H]1C(C)(C)CCC[C@]21C` (stereo partly specified), the 50% inhibitory concentration (IC50) stood at 10.3 µM in [1] and 14000 nM in series [2]. In addition, in [3], the “Ratio IC50” value came to 1.36.
`CC(C)c1c(OCC(O)CNCc2ccccc2)ccc2c1CC[C@H]1C(C)(C)CCC[C@]21C` (stereo partly specified): the IC50 in series [1] came out at 6.47 µM; in series [2], 650 nM; in series [4], 14.4 µM. Moreover, in series [3], the “Ratio IC50” value was determined as 0.1. For the same molecule, the selectivity ratio was found to be 2.2 in series [5] and 22.3 in series [6]. Also, the results for the Activity entry in series [7], in [8] and in series [9] were “Non-toxic”, 8.31% and -0.52%, respectively.
Turning to `CC(C)c1c(OCC(O)CN2CCCCC2)ccc2c1CC[C@H]1C(C)(C)CCC[C@]21C` (stereo partly specified), the IC50 in series [1] was determined as 1.08 µM; in series [2], 750 nM; in [4] it was 2.99 µM. In addition, in series [3], the “Ratio IC50” value is 0.7. The selectivity ratio came to 2.8 in series [5] and 4 in series [6].
With `CC(C)c1c(OCC(O)CN2CCOCC2)ccc2c1CC[C@H]1C(C)(C)CCC[C@]21C` (mixture of isomers), the IC50 in [1] worked out at 2.07 µM; in [2], 560 nM; in [4], 5.61 µM. Besides, in series [3], the “Ratio IC50” value is reported as 0.27. Also, the figures for the selectivity ratio in series [5] and in [6] were 2.7 and 10, respectively.
Turning to `CC(C)NCC(O)COc1cccc2ccccc12` (racemic) [PROPRANOLOL], the results for the Activity in series [8] and in [9] were 5.35% and -3.48%, respectively.
Take `CC(C)c1c(O)ccc2c1CC[C@H]1C(C)(C)CCC[C@]21C` [TOTAROL]: the IC50 in series [1] stood at 11.8 µM; in [2], 11700 nM; in series [4] it was 170 µM. Further, the “Ratio IC50” value in [3] was determined as 0.99. Besides, the selectivity ratio turned out to be 14.5 in [5] and 14.6 in series [6].
For the molecule `OC(CNCc1ccccc1)COc1cccc2ccccc12` (racemic), the results for the IC50 in series [1], in [2] and in series [4] were 5.18 µM, 730 nM and 8.27 µM, respectively. Also, the “Ratio IC50” value in [3] turned out to be 0.14. Moreover, the figures for the selectivity ratio in series [5] and in [6] were 1.6 and 11.2, respectively. Also, the Activity in series [8] is reported as 10.24%; in series [9], 1.41%.
`OC(CNCc1ccccc1)COc1ccc2ccccc2c1` (racemic): the results for the IC50 in series [1], in series [2] and in series [4] were 6.77 µM, 13500 nM and 123 µM, respectively. The “Ratio IC50” value in series [3] came out at 2. For the same molecule, the selectivity ratio in [5] was found to be 18.2; in [6] it was 9.1.
Turning to `CCOc1ccccc1N1CCN(CC(O)COc2ccc3c(c2C(C)C)CC[C@H]2C(C)(C)CCC[C@]32C)CC1` (stereo partly specified), the half-inhibitory concentration (IC50) in series [1] was determined as 1.62 µM; in series [2] it was 1010 nM; in series [4], 183 µM. For the same molecule, the “Ratio IC50” value in [3] amounted to 0.62. The values for the selectivity ratio in series [5] and in series [6] were 113 and 181, respectively.
Turning to `CCN(CC)CC(O)COc1ccc2c(c1C(C)C)CC[C@H]1C(C)(C)CCC[C@]21C` (stereo partly specified), the values for the IC50 in [1], in [2] and in series [4] were 0.61 µM, 630 nM and 7.73 µM, respectively. In series [3], the “Ratio IC50” value is 1.04. The selectivity ratio turned out to be 12.7 in [5] and 12.2 in series [6].
For the molecule `CN1CCN(CC(O)COc2ccccc2)CC1` (racemic), the IC50 in series [1] is > 100 µM.
`CC(C)c1c(OCC(O)CN2C(=O)c3ccccc3C2=O)ccc2c1CC[C@H]1C(C)(C)CCC[C@]21C` (stereo partly specified): the half-inhibitory concentration (IC50) in [1] worked out at 9.55 µM; in [2], 48300 nM. Moreover, the “Ratio IC50” value in series [3] came out at 5.06.
In the case of `OC(COc1cccc2ccccc12)CN1CCN(c2ccccc2Cl)CC1` (racemic), the IC50 in series [1] was > 100 µM.
For the molecule `CC(C)c1c(OCC(O)CN2CCN(c3ccccc3)CC2)ccc2c1CC[C@H]1C(C)(C)CCC[C@]21C` (stereo partly specified), the IC50 in series [1] stood at 2.56 µM; in series [2], 1810 nM; in series [4] it was 105 µM. Further, the “Ratio IC50” value in [3] was determined as 0.71. The selectivity ratio turned out to be 41.2 in series [5] and 58.1 in series [6].
With `c1ccc2c(OCC3CO3)cccc2c1` (stereo unspecified), in series [1], the half-maximal inhibitory concentration (IC50) was > 100 µM.
In the case of `CC(C)NCC(O)COc1ccc2c(c1C(C)C)CC[C@H]1C(C)(C)CCC[C@]21C` (stereo partly specified), the IC50 in series [1] was 1.05 µM; in series [2] it was 170 nM; in series [4], 1.28 µM. In [3], the “Ratio IC50” value stood at 0.14. Also, the selectivity ratio amounted to 1.2 in [5] and 8.7 in series [6]. In addition, the Activity entry in series [7] was “Non-toxic”; in series [8] it was 5.43%; in [9], -3.4%.
Take `COc1ccc(CCN(C)CCCC(C#N)(c2ccc(OC)c(OC)c2)C(C)C)cc1OC` (stereo unspecified): the “fold change (FC)” value in series [10] is recorded as >3.
In the case of `CC(C)c1c(OCC(O)CN2CCN(c3ccnc4cc(Cl)ccc34)CC2)ccc2c1CC[C@H]1C(C)(C)CCC[C@]21C` (single isomer, unassigned), the IC50 in series [1] is 1.42 µM; in [2] it was 930 nM; in series [4], 94.2 µM. For the same molecule, the “Ratio IC50” value in series [3] was 0.64. Moreover, the selectivity ratio is 67.3 in series [5] and > 100 in series [6].
As to `CC(C)c1c(OCC(O)CN2CCN(C)CC2)ccc2c1CC[C@H]1C(C)(C)CCC[C@]21C` (stereo partly specified), the IC50 is 1.36 µM in series [1], 1390 nM in [2] and 3.73 µM in series [4]. Moreover, in series [3], the “Ratio IC50” value amounted to 1.03. For the same molecule, the selectivity ratio in [5] and in series [6] was 2.7 in each case. Also, in [7], the Activity result is listed as “Toxic”. Also, the result in series [11] was Active.
